Here are results for five compounds from PMC10874764 (Chinese Herbal Medicines, 2023).

Where two headings read alike, the source gives them in different places.

A short description of data set [1]: Pharmacokinetics of five components in control. The format is in vivo, SD rats. The following applies: for AUC / AUC(0-t) / Cmax / MRT last / half-life / Tmax: male, SD, rat, plasma, po, 1.5 mL/200 g, n = 6; for AUC: AUC(0−i); for MRT last: MRT0−t. The method, boiled down: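 Male SD rats (8-week-old, 200–220 g), four groups (n = 6). Acute liver injury induced by intraperitoneal 50% CCl4 in olive oil at 3 mL/kg; controls received olive oil; fasted with water. After 12 h, single intragastric decoction at 1.5 mL/200 g. Tail-vein blood taken at 0–12 h into heparin. HPLC-MS/MS with internal standard; compartment-model fit for AUC, Cmax, Tmax, T1/2 and MRT.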

Data set [2] is classed as in vivo, SD rats. The following applies: male, SD, rat, plasma, po, 1.5 mL/200 g.
The nature of data set [3]: Stability of each chemical component in rat plasma. The data set is classed as in vitro ADME. The method, boiled down:
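Blank rat plasma was spiked at 10, 100 and 500 ng/mL and held at room temperature for 24 h, at 4 °C for 14 d, or frozen at −20 °C for 15 d. Six samples per level were assayed by HPLC-MS/MS against 1,8-dihydroxyanthraquinone internal standard. Calibration ran 5–1 000 ng/mL, with analyte/IS ratio fitted by 1/x-weighted least squares.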

The mark [4] stands for this setting: RhRR of control group, single oral 1.5 mL/200 g RhRR decoction.
Where [5] appears, read: RhRR-EuS of control group, single oral 1.5 mL/200 g RhRR-EuS decoction.
Setting [6] is: T1/2, RhRR-EuS of control group, single oral 1.5 mL/200 g RhRR-EuS decoction.
Setting [7] is: 10 ng/mL, room temperature for 24 h.
Where [8] appears, read: 100 ng/mL, room temperature for 24 h.
Where [9] appears, read: 100 ng/mL, −20 °C free for 15 d.
Setting [10] is: 500 ng/mL, room temperature for 24 h.
Setting [11] is: 500 ng/mL, −20 °C free for 15 d.

`O=C1c2cccc(O)c2C(=O)c2c(O)cc(CO)cc21` [Ae, Aloe emodin]: the AUC in data set [1] (setting [4]) was determined as 0.738 µg·h/mL; in data set [1] (setting [5]), 0.489 µg·h/mL. The AUC(0-t) in data set [1] (setting [4]) turned out to be 0.474 µg·h/mL; in data set [1] (setting [5]), 0.443 µg·h/mL. Besides, the figures for the Cmax in data set [1] (setting [4]) and in data set [1] (setting [5]) were 0.101 µg/mL and 0.124 µg/mL, respectively. For the same compound, the MRT last came to 11.9 h in data set [1] (setting [4]) and 5.78 h in data set [1] (setting [5]). The compound further showed a half-life in data set [1] (setting [6]) of 3.04 h. Also, the Tmax was 2 h in data set [1] (setting [4]), 0.5 h in data set [1] (setting [5]) and 2 h in data set [2]. For the same compound, the “Stability S” value is 99.60% in data set [3] (setting [7]); 107% in data set [3] (10 ng/mL, −4 °C for 14 d); 88.6% in data set [3] (10 ng/mL, −20 °C free for 15 d); 88.50% in data set [3] (setting [8]); 112% in data set [3] (100 ng/mL, −4 °C for 14 d); 84.3% in data set [3] (setting [9]). For the same compound, the “Stability S” value is 98.50% in data set [3] (setting [10]); 98.30% in data set [3] (500 ng/mL, −4 °C for 14 d); 85.6% in data set [3] (setting [11]).
Consider `Cc1cc(O)c2c(c1)C(=O)c1cccc(O)c1C2=O` [Ch, Chrysophanol], for which the AUC in data set [1] (setting [4]) worked out at 0.712 µg·h/mL; in data set [1] (setting [5]) it was 0.763 µg·h/mL. Besides, the AUC(0-t) in data set [1] (setting [4]) worked out at 0.662 µg·h/mL; in data set [1] (setting [5]) it was 0.739 µg·h/mL. Moreover, the highest concentration (Cmax) in data set [1] (setting [4]) came out at 0.164 µg/mL; in data set [1] (setting [5]) it was 0.17 µg/mL. For the same compound, the MRT last in data set [1] (setting [4]) came out at 5.33 h; in data set [1] (setting [5]), 5.64 h. For the same compound, the half-life is 3.64 h in data set [1] (T1/2, RhRR of control group, single oral 1.5 mL/200 g RhRR decoction) and 1.31 h in data set [1] (setting [6]). The Tmax in data set [1] (setting [4]) was found to be 1 h; in data set [2], 0.5 h. For the same compound, the “Stability S” value in data set [3] (setting [7]) came to 114%; in data set [3] (10 ng/mL, −4 °C for 14 d) it was 99.70%; in data set [3] (10 ng/mL, −20 °C free for 15 d) it was 105.40%; in data set [3] (setting [8]), 105%; in data set [3] (100 ng/mL, −4 °C for 14 d), 103%; in data set [3] (setting [9]), 102.30%. For the same compound, the “Stability S” value in data set [3] (setting [10]) is recorded as 90.40%; in data set [3] (500 ng/mL, −4 °C for 14 d) it was 96.30%; in data set [3] (setting [11]), 99.50%.
`Cc1cc(O)c2c(c1)C(=O)c1cc(O)cc(O)c1C2=O` [Em, Emodin]: the exposure (AUC) in data set [1] (setting [4]) came to 0.0941 µg·h/mL; in data set [1] (setting [5]), 0.154 µg·h/mL. In addition, the AUC(0-t) in data set [1] (setting [4]) stood at 0.0677 µg·h/mL; in data set [1] (setting [5]) it was 0.0683 µg·h/mL. The figures for the Cmax in data set [1] (setting [4]) and in data set [1] (setting [5]) were 0.0112 µg/mL and 0.0164 µg/mL, respectively. The MRT last in data set [1] (setting [4]) is 9.3 h; in data set [1] (setting [5]), 18.3 h. Further, in data set [1] (setting [6]), the half-life is 11.4 h. For the same compound, the Tmax in data set [1] (setting [4]) turned out to be 0.5 h. The “Stability S” value in data set [3] (setting [7]) turned out to be 104.60%; in data set [3] (10 ng/mL, −4 °C for 14 d) it was 105%; in data set [3] (10 ng/mL, −20 °C free for 15 d) it was 98.50%; in data set [3] (setting [8]), 110.40%; in data set [3] (100 ng/mL, −4 °C for 14 d), 108%; in data set [3] (setting [9]), 108.40%. In addition, the “Stability S” value is listed as 99.60% in data set [3] (setting [10]); 89.90% in data set [3] (500 ng/mL, −4 °C for 14 d); 106% in data set [3] (setting [11]).
`COc1cc(O)c2c(c1)C(=O)c1cc(C)cc(O)c1C2=O` [Ph, Physcion]: the results for the AUC in data set [1] (setting [4]) and in data set [1] (setting [5]) were 0.414 µg·h/mL and 0.243 µg·h/mL, respectively. Also, the AUC(0-t) in data set [1] (setting [4]) and in data set [1] (setting [5]) was 0.136 µg·h/mL throughout. In addition, the figures for the Cmax in data set [1] (setting [4]) and in data set [1] (setting [5]) were 0.0544 µg/mL and 0.0586 µg/mL, respectively. The results for the MRT last in data set [1] (setting [4]) and in data set [1] (setting [5]) were 37.3 h and 14.7 h, respectively. In data set [1] (setting [6]), the half-life is 10.9 h. Moreover, the Tmax in data set [1] (setting [5]) and in data set [2] was 0.25 h in each case. In addition, the “Stability S” value in data set [3] (setting [7]) is 103%; in data set [3] (10 ng/mL, −4 °C for 14 d), 99.50%; in data set [3] (10 ng/mL, −20 °C free for 15 d), 105%; in data set [3] (setting [8]), 105%; in data set [3] (100 ng/mL, −4 °C for 14 d) it was 102%; in data set [3] (setting [9]), 100.6%. Further, the “Stability S” value is recorded as 90.50% in data set [3] (setting [10]); 96.70% in data set [3] (500 ng/mL, −4 °C for 14 d); 95.3% in data set [3] (setting [11]).
As to `O=C(O)c1cc(O)c2c(c1)C(=O)c1cccc(O)c1C2=O` [Rh, Rhein], the “Bioavailability among the five components” value in data set [1] (all groups (control and model rats, oral RhRR or RhRR-EuS decoction)) is “highest”. Besides, the AUC in data set [1] (setting [4]) came out at 1.67 µg·h/mL; in data set [1] (setting [5]), 1.72 µg·h/mL. Also, the results for the AUC(0-t) in data set [1] (setting [4]) and in data set [1] (setting [5]) were 1.44 µg·h/mL and 1.6 µg·h/mL, respectively. The figures for the Cmax in data set [1] (setting [4]) and in data set [1] (setting [5]) were 0.434 µg/mL and 0.455 µg/mL, respectively. Moreover, the MRT last in data set [1] (setting [4]) stood at 6.31 h; in data set [1] (setting [5]), 5.44 h. Besides, the half-life in data set [1] (setting [6]) is 1.84 h. Also, in data set [2], the time of peak concentration (Tmax) is 8 h. The “Stability S” value is given as 106.20% in data set [3] (setting [7]); 95.90% in data set [3] (10 ng/mL, −4 °C for 14 d); 109.40% in data set [3] (10 ng/mL, −20 °C free for 15 d); 112.30% in data set [3] (setting [8]); 94.60% in data set [3] (100 ng/mL, −4 °C for 14 d); 95.30% in data set [3] (setting [9]). Moreover, the “Stability S” value in data set [3] (setting [10]) amounted to 89.40%; in data set [3] (500 ng/mL, −4 °C for 14 d), 85.40%; in data set [3] (setting [11]), 100.40%.
